According to ChEMBL document CHEMBL1157825, “1-(2-Ethoxyethyl)-1H-pyrazolo[4,3-d]pyrimidines as potent phosphodiesterase 5 (PDE5) inhibitors” (Bioorg Med Chem Lett, 2010):

assay: Volume of distribution at steady state in Beagle dog at 0.2 to 0.5 mg/kg, iv; type: ADME, organism-based, Canis lupus familiaris; design: dose 0.2-0.5 mg/kg, route intravenous; details: in vivo, read-out: Vdss
In short: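 Single IV dose of 0.2–0.5 mpk given to 10 kg beagles. Half-life reported in h, clearance in mL/min/kg and Vdss in L/kg.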

First: CCOCCn1nc(CC)c2nc(N3CCN(C)CC3)nc(Nc3cc(C)ccn3)c21
Second: CCOCCn1nc(CC)c2nc(N3CCC(N)CC3)nc(Nc3cc(C)ccn3)c21
The Vd of the first is 4.4-fold lower: 11.4 L/kg for the first, 50.4 L/kg for the second.

Compound CCOCCn1nc(CC)c2nc(N3CCC(C(=O)O)CC3)nc(Nc3cc(C)ccn3)c21 has a Vd of 3.8 L/kg.
